The text below walks through data of ChEMBL document CHEMBL2086383, “Antitumor agents. 293. Nontoxic dimethyl-4,4'-dimethoxy-5,6,5',6'-dimethylenedioxybiphenyl-2,2'-dicarboxylate (DDB) analogues chemosensitize multidrug-resistant cancer cells to clinical anticancer drugs” (J Med Chem, 2012).

Holding throughout (type): cell-based
For one series, the system named is KB. The series is described as follows: Antiproliferative activity against human KB cells after 72 hrs by SRB assay. The conditions noted are these: Homo sapiens, KB. Put shortly:
(§1)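 SRB assay. Cells at 3–5 × 10^3/well were exposed to a range of sample concentrations for 72 h. They were fixed in 50% TCA for 30 min, stained with 0.04% SRB for 30 min, and the dye was dissolved in 10 mM Tris base. Absorbance read at 515 nm. Medium was RPMI 1640 with 10% FBS at 37 °C, 5% CO2. KBvin cells were kept in 100 nM vincristine.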
A general note: The SRB assay estimates cell density from bound dye.

In another series the test system is DU-145. In words: Antiproliferative activity against human DU145 cells after 72 hrs by SRB assay. The conditions noted are these: Homo sapiens, DU-145, 72 h. Put shortly: as §1
The next series deals with A549. The series is described as follows: Antiproliferative activity against human A549 cells after 72 hrs by SRB assay. Conditions: Homo sapiens, A549, 72 h. Put shortly: as §1
Series [1] relates to KBVIN. In words: Inhibition of P-gp-mediated multidrug-resistance in human KBVIN cells assessed as fold decrease in doxorubicin IC50 for cytotoxic activity at 10 uM after 72 hrs by SRB assay relative to control. Summed up: (§2)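 KBvin cells were exposed to graded concentrations of anticancer drug (doxorubicin, paclitaxel or vincristine), alone or with 10 μM test compound, for 72 h. Growth was read by SRB assay. IC50 was found by log-linear interpolation. Reversal fold = IC50 (drug alone) / IC50 (drug + compound). Verapamil was the positive control. Each experiment was run at least three times.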

Series [2] deals with KBVIN. In words: Inhibition of P-gp-mediated multidrug-resistance in human KBVIN cells assessed as fold decrease in vincristine IC50 for cytotoxic activity at 10 uM after 72 hrs by SRB assay relative to control. Put shortly: as §2
Series [3] has as its system KBVIN. The series is described as follows: Inhibition of P-gp-mediated multidrug-resistance in human KBVIN cells assessed as fold decrease in paclitaxel IC50 for cytotoxic activity at 10 uM after 72 hrs by SRB assay relative to control. Summed up: as §2
For series [4], the system named is NIH3T3. In words: Inhibition of human P-gp-mediated multidrug-resistance in mouse NIH3T3 MDR cells assessed as potentiation of in vincristine-induced cytotoxic activity at 10 uM after 72 hrs by SRB assay. The conditions noted are these: Mus musculus cells expressing human P-gp.
Series [5] concerns the target ATP-dependent translocase ABCB1 (Homo sapiens, UniProt P08183). The series is described as follows: Inhibition of P-gp over expressed in human multidrug-resistant KBVIN cells assessed as intracellular accumulation of doxorubicin at 10uM after 3 hrs by fluorescence microplate reader analysis relative to control. Summed up: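 KBvin cells at 5 × 10^3/well were pretreated with compound for 1 h, then given doxorubicin (10 μM final) for 3 h. Cells were washed with ice-cold PBS and lysed in 1% SDS/PBS. Verapamil or CsA served as positive control.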

Series [6] is described as follows: Antiproliferative activity against human multidrug-resistant KBVIN cells after 72 hrs by SRB assay. Conditions: Homo sapiens, KBVIN. Summed up: as §1
The subject of series [7] is NIH3T3. In words: Inhibition of human P-gp-mediated multidrug-resistance in mouse NIH3T3 MDR cells assessed as potentiation of in paclitaxel-induced cytotoxic activity at 10 uM after 72 hrs by SRB assay. Conditions: human P-gp expressed in mouse cells.

Active and inactive are the calls of the source. The calls are words filed in the database; no cut-off is given here.

ATP-dependent translocase ABCB1, sequence (P08183 whole entry): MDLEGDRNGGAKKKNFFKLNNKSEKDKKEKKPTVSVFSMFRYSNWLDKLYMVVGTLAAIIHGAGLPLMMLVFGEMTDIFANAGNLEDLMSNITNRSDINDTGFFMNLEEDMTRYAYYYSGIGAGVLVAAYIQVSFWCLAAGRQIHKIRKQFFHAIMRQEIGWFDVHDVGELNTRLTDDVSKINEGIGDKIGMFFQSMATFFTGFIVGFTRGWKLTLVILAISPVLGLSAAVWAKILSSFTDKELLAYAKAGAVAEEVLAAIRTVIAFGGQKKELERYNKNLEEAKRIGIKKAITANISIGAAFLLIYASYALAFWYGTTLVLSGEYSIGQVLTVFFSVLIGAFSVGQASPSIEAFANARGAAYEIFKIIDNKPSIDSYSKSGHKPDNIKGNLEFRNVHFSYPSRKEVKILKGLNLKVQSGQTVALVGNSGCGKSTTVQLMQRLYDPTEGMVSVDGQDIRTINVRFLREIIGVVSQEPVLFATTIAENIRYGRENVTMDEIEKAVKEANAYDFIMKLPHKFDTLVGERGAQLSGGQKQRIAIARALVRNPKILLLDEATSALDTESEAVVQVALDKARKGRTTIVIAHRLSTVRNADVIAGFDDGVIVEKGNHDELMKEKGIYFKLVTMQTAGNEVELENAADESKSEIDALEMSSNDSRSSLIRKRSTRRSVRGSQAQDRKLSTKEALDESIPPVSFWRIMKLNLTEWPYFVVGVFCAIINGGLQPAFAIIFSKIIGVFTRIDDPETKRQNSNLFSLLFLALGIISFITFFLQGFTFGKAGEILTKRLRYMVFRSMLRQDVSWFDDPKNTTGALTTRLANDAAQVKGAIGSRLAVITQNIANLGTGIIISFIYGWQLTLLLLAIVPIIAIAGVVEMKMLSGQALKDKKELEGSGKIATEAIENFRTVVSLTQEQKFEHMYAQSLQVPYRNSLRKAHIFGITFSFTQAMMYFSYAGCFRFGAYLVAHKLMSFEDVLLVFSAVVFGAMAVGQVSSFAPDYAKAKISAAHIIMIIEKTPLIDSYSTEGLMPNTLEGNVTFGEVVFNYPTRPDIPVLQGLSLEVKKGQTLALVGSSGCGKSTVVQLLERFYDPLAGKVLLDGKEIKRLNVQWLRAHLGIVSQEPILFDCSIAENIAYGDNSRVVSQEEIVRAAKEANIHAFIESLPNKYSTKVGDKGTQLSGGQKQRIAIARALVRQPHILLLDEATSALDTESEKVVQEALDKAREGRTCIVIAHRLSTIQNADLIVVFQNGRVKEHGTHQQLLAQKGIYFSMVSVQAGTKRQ

`C/C=C/C(=O)OCc1cc(OC)c2c(c1-c1c(COC(=O)/C=C/C)cc(OC)c3c1OCO3)OCO2`: the IC50 (with KB; in the series on DU-145; in the series with A549; in series [6]) was greater than 100 µM in each case. In addition, the fold change (FC) with KBVIN [1] was 4; in the series with KBVIN [2], 230; with KBVIN [3] it was 102; in series [5], 1.2. Further, the inhibition entry in the series on NIH3T3 [4] and in the series with NIH3T3 [7] was “Active” in each case.

Take `COc1c(Br)c(COC(=O)c2ccccc2)c(-c2c(COC(=O)c3ccccc3)c(Br)c(OC)c3c2OCO3)c2c1OCO2`: the IC50 (with KB; in the series with DU-145; in the series with A549; in series [6]) was greater than 100 µM throughout.

Regarding `CCCC(C)C(=O)OCc1cc(OC)c2c(c1-c1c(COC(=O)C(C)CCC)cc(OC)c3c1OCO3)OCO2` (racemic), the IC50 (in the series with KB; in the series on DU-145; in the series on A549; in series [6]) was greater than 100 µM throughout. Further, the fold change (FC) in the series on KBVIN [1] is 31; with KBVIN [2], 53; in the series with KBVIN [3], 25; in [5], 1.2. For the same compound, the inhibition result in the series with NIH3T3 [4] and in the series on NIH3T3 [7] was “Active” in each case.

With `CCC(=O)OCc1cc(OC)c2c(c1-c1c(COC(=O)CC)cc(OC)c3c1OCO3)OCO2`, the IC50 (in the series with KB; in the series with DU-145; in the series on A549; in series [6]) was greater than 100 µM in each case. Moreover, the fold change (FC) is 4 with KBVIN [1], 31 in the series on KBVIN [2], 12 with KBVIN [3] and 1.2 in series [5]. Besides, the inhibition entry with NIH3T3 [4] and with NIH3T3 [7] was “Active” throughout.

As for `COc1cccc2c1C(=O)c1c(O)c3c(c(O)c1C2=O)C[C@@](O)(C(=O)CO)C[C@@H]3O[C@H]1C[C@H](N)[C@H](O)[C@H](C)O1` [DOXORUBICIN], the “fold change (FC)” value in series [5] was 1.2.

Regarding `COc1cc(COC(=O)C=C(C)C)c(-c2c(COC(=O)C=C(C)C)cc(OC)c3c2OCO3)c2c1OCO2`, the IC50 (in the series on KB; in the series on DU-145; in the series on A549; in series [6]) was greater than 100 µM throughout. Moreover, the fold change (FC) was 7 in the series with KBVIN [1], 560 in the series on KBVIN [2], 326 in the series on KBVIN [3] and 1.2 in series [5]. In addition, the inhibition result in the series on NIH3T3 [4] and with NIH3T3 [7] was “Active” in each case.

As to `COc1cc(COC(=O)C(C)C)c(-c2c(COC(=O)C(C)C)cc(OC)c3c2OCO3)c2c1OCO2`, the IC50 (in the series with KB; with DU-145; in the series on A549; in series [6]) was greater than 100 µM each time. In addition, the fold change (FC) stood at 7 with KBVIN [1], 61 in the series with KBVIN [2], 21 in the series with KBVIN [3] and 1.2 in series [5]. For the same compound, the inhibition result in the series with NIH3T3 [4] and in the series on NIH3T3 [7] was “Active” in each case.

As to `COc1cc(COC(=O)c2ccc(C)cc2)c(-c2c(COC(=O)c3ccc(C)cc3)cc(OC)c3c2OCO3)c2c1OCO2`, the IC50 (in the series with KB; with DU-145; in the series on A549; in series [6]) was greater than 100 µM in each case. Moreover, the fold change (FC) with KBVIN [1] came to 11; with KBVIN [2] it was 51; with KBVIN [3], 27; in series [5] it was 1.2. Further, the inhibition entry with NIH3T3 [4] and in the series with NIH3T3 [7] was “Active” throughout.

On to `C/C=C/C=C/C(=O)OCc1cc(OC)c2c(c1-c1c(COC(=O)/C=C/C=C/C)cc(OC)c3c1OCO3)OCO2`, for which the IC50 (in the series with KB; in the series with DU-145; in the series on A549; in series [6]) was greater than 100 µM in each case. Further, the fold change (FC) in the series on KBVIN [1] stood at 3; in the series on KBVIN [2], 54; in the series with KBVIN [3], 21; in series [5] it was 1.2. The inhibition result in the series with NIH3T3 [4] and with NIH3T3 [7] was “Active” each time.

As to `COc1c(Br)c(C(=O)O)c(-c2c3c(c(OC)c(Br)c2C(=O)O)OCO3)c2c1OCO2`, the IC50 (in the series on KB; with DU-145; with A549; in series [6]) was greater than 100 µM throughout.

As for `COc1cc(COC(=O)CC(C)C)c(-c2c(COC(=O)CC(C)C)cc(OC)c3c2OCO3)c2c1OCO2`, the IC50 (in the series with KB; in the series on DU-145; in the series with A549; in series [6]) was greater than 100 µM throughout. For the same compound, the fold change (FC) in the series on KBVIN [1] was determined as 6; in the series with KBVIN [2] it was 79; in the series with KBVIN [3], 112; in series [5], 1.2. Further, the inhibition entry with NIH3T3 [4] and in the series with NIH3T3 [7] was “Active” each time.

With `CCC(C)C(=O)OCc1cc(OC)c2c(c1-c1c(COC(=O)C(C)CC)cc(OC)c3c1OCO3)OCO2` (racemic), the IC50 (with KB; in the series on DU-145; in the series on A549; in series [6]) was greater than 100 µM throughout. Also, the fold change (FC) with KBVIN [1] amounted to 21; in the series with KBVIN [2], 70; with KBVIN [3], 26; in series [5], 1.2. The inhibition result in the series on NIH3T3 [4] and in the series on NIH3T3 [7] was “Active” in each case.

For the compound `COc1cc(COC(=O)c2ccccc2)c(-c2c(COC(=O)c3ccccc3)cc(OC)c3c2OCO3)c2c1OCO2`, the IC50 (with KB; in the series with DU-145; with A549; in series [6]) was greater than 100 µM in each case. The fold change (FC) in the series on KBVIN [1] is 9; in the series on KBVIN [2], 101; in the series on KBVIN [3], 167; in series [5], 1.2. For the same compound, the inhibition entry in the series with NIH3T3 [4] and in the series with NIH3T3 [7] was “Active” each time.

`CCCCC(=O)OCc1cc(OC)c2c(c1-c1c(COC(=O)CCCC)cc(OC)c3c1OCO3)OCO2`: the IC50 (in the series on KB; in the series with DU-145; with A549; in series [6]) was greater than 100 µM throughout. Moreover, the fold change (FC) is 9 with KBVIN [1], 161 in the series with KBVIN [2], 24 with KBVIN [3] and 1.2 in series [5]. The inhibition result in the series on NIH3T3 [4] and in the series with NIH3T3 [7] was “Active” each time.

On to `CCCC(=O)OCc1cc(OC)c2c(c1-c1c(COC(=O)CCC)cc(OC)c3c1OCO3)OCO2`, for which the IC50 (in the series on KB; in the series with DU-145; in the series on A549; in series [6]) was greater than 100 µM throughout. The fold change (FC) worked out at 4 in the series with KBVIN [1], 50 in the series on KBVIN [2], 32 in the series on KBVIN [3] and 1.2 in series [5]. Further, the inhibition entry with NIH3T3 [4] and in the series with NIH3T3 [7] was “Active” in each case.

Consider `COc1ccc(C(=O)OCc2cc(OC)c3c(c2-c2c(COC(=O)c4ccc(OC)cc4)cc(OC)c4c2OCO4)OCO3)cc1`, for which the IC50 (with KB; in the series on DU-145; in the series with A549; in series [6]) was greater than 100 µM in each case. In addition, the fold change (FC) with KBVIN [1] came out at 11; in the series with KBVIN [2], 50; in the series with KBVIN [3], 27; in [5], 1.2. The inhibition result in the series on NIH3T3 [4] and in the series on NIH3T3 [7] was “Active” in each case.

Take `COc1cc(COC(=O)C2CCCCC2)c(-c2c(COC(=O)C3CCCCC3)cc(OC)c3c2OCO3)c2c1OCO2`: the IC50 (with KB; in the series with DU-145; in the series with A549; in series [6]) was greater than 100 µM each time. In addition, the fold change (FC) was 30 with KBVIN [1], 239 in the series on KBVIN [2], 24 with KBVIN [3] and 1.2 in series [5]. Further, the inhibition entry with NIH3T3 [4] and in the series on NIH3T3 [7] was “Active” in each case.

For the compound `COc1cc(COC(=O)C2CCCC2)c(-c2c(COC(=O)C3CCCC3)cc(OC)c3c2OCO3)c2c1OCO2`, the IC50 (with KB; in the series with DU-145; in the series with A549; in [6]) was greater than 100 µM throughout. Further, the fold change (FC) in the series with KBVIN [1] was 23; with KBVIN [2] it was 310; in the series with KBVIN [3] it was 20; in series [5], 1.2. Further, the inhibition result with NIH3T3 [4] and in the series with NIH3T3 [7] was “Active” in each case.
